Consider three molecules from ChEMBL document CHEMBL1122273, “5-sulfamoylorthanilic acids, a sulfonamide series with salidiuretic activity” (J Med Chem, 1983).

Each structure is given as a SMILES string. Active and inactive are the calls of the source. No cut-off for these calls is given here.

In assay [1] the test system is Canis familiaris. As to the kind of experiment: Salidiuretic activity on the basis of the 1.56 mg/Kg perorally in dog assay; compound is found to be highly active. The format is functional, organism-based. The settings on record: Canis lupus familiaris; Urine.
For assay [2], the system named is Rattus norvegicus. Nature of the assay: Salidiuretic activity on the basis of the 50 mg/kg perorally in rat assay; compound is found to be highly active. The settings on record: Urine.
For assay [3], the species on record is Rattus norvegicus. Nature of the assay: Saluretic activity in the rat measured as concentration of chloride in urine. The format is functional. In outline: (§1)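 Rats deprived of food 24 h, water ad libitum, dosed 50 mg/kg by stomach tube as suspension in 2% starch, no extra water load. Groups of three in diuresis funnels; urine over first 5 h collected. Na⁺ and K⁺ by flame photometry, Cl⁻ argentometrically; expressed as mequiv/kg.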

Assay [4] in a line: It is the ratio, measured as saluretic activity in the dog as concentration of Cl- in urinary excretion (dose 0.4 mg/kg perorally) to that of (Na+)+(K+). In kind it is functional, Urine. The settings on record: route oral. In outline:
(§2)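 Trained male beagles, fasted 24 h with tap water ad libitum. Bladder emptied by catheter, then 20 mL/kg tap water by stomach tube, with 4 mL/kg water at each hourly catheterization up to 8 h. The first 2 h of urine served as control. Oral dosing came after the second catheterization, and 1–6 h urine was pooled. Na⁺ and K⁺ were measured by flame photometry, Cl⁻ argentometrically, in mequiv/kg.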

For assay [5], the system named is Canis familiaris. As to the kind of experiment: Saluretic activity in the dog measured as concentration of K+ in urinary excretion (2 animals/dose) at (dose 6.25 mg/Kg, perorally). The format is functional, Canis lupus familiaris, Urine. The method in brief:
(§3)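 Male beagles trained to rest on a table and to accept stomach tube and catheter. Food withdrawn 24 h before, tap water ad libitum. Bladder emptied by catheter, then 20 mL/kg tap water by stomach tube. Catheterized hourly up to 8 h with 4 mL/kg water orally each time; first 2 h urine served as control. Oral dosing after second catheterization. Pooled 1–6 h urine; Na⁺/K⁺ by flame photometry, Cl⁻ argentometrically.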

For assay [6], the species on record is Rattus norvegicus. Nature of the assay: Diuretic activity in the rats, determined by a modified Lipschitz test. The format is functional, Urine. In outline: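 Modified Lipschitz test: rats deprived of water 24 h, grouped in threes of similar weight in diuresis funnels. Oral dose of 50 mg/kg, suspended in 2% starch solution, by stomach tube.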
For assay [7], the system named is Canis familiaris. As to the kind of experiment: Saluretic activity in the dog measured as concentration of K+ in urinary excretion (2 animals/dose) at (dose 1.56 mg/Kg, perorally). The format is functional, Canis lupus familiaris, Urine. The method in brief:
(§4)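 Male beagles trained to the procedures, food withdrawn 24 h before, tap water ad libitum. Bladder emptied by catheter, then 20 mL/kg tap water by stomach tube, plus 4 mL/kg orally at each hourly catheterization up to 8 h. The first 2 h of urine served as control. Compound given orally after the second catheterization. Urine from 1–6 h post-dose pooled; Na⁺ and K⁺ by flame photometry, Cl⁻ argentometrically, in mequiv/kg.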

In assay [8] the test system is Canis familiaris. As to the kind of experiment: Diuretic activity in the dog (2 animals/dose) at (dose 0.4 mg/Kg), when administered perorally. The format is functional, Canis lupus familiaris, Urine. The method in brief: as §2
The subject of assay [9] is Canis familiaris. Nature of the assay: Diuretic activity in the dog (2 animals/dose) at (dose 1.56 mg/Kg), when administered perorally. In kind it is functional, Canis lupus familiaris, Urine. In outline: as §2
A short description of assay [10]: It is the ratio, measured as saluretic activity in the dog as concentration of Cl- in urinary excretion ( perorally) to that (Na++K+).
For assay [11], the system named is Canis familiaris. As to the kind of experiment: Saluretic activity in the dog measured as concentration of Na+ in urinary excretion (2 animals/dose) at (dose 1.56 mg/Kg, perorally). The format is functional, Canis lupus familiaris, Urine. In outline:
as §3

Assay [12] concerns Canis familiaris. Nature of the assay: Saluretic activity in the dog measured as concentration of Na+ in urinary excretion (2 animals/dose) at (dose 0.4 mg/Kg, perorally). The format is functional, Canis lupus familiaris, Urine. The method in brief:
as §3

Assay [13] is filed under the species Rattus norvegicus. Nature of the assay: Saluretic activity in the rat measured as concentration of K+ in urine. The format is functional. The method in brief:
as §1

Assay [14] can be described thus: It is the ratio, measured as saluretic activity in the dog as concentration of Cl- in urinary excretion (dose 6.25 mg/Kg, perorally) to that of (Na+)+(K+). The format is functional, Urine. The method in brief: as §2
The species named for assay [15] is Rattus norvegicus. Nature of the assay: Saluretic activity in the rat measured as concentration of Na+ in urine. In kind it is functional. The method in brief: as §1
Assay [16] has as its system Canis familiaris. As to the kind of experiment: Saluretic activity in the dog measured as concentration of Cl - in urinary excretion (2 animals/dose) at (1.56 mg/Kg, perorally). In kind it is functional, Canis lupus familiaris, Urine. In outline:
as §4

Assay [17] relates to Canis familiaris. Nature of the assay: Saluretic activity in the dog measured as concentration of K+ in urinary excretion (2 animals/dose) at (dose 0.4 mg/Kg, perorally). The format is functional, Canis lupus familiaris, Urine. In outline:
as §4

Assay [18] relates to Canis familiaris. As to the kind of experiment: Saluretic activity in the dog measured as concentration of Cl - in urinary excretion (2 animals/dose) at (dose 0.4 mg/Kg, perorally). In kind it is functional, Canis lupus familiaris, Urine. The method in brief: as §4
A short description of assay [19]: It is the ratio, measured as saluretic activity in the dog as concentration of Na+ in urinary excretion (dose 1.56 mg/Kg, perorally) to that of K. In kind it is functional, Urine. In outline: as §2
For assay [20], the system named is Canis familiaris. Nature of the assay: Saluretic activity in the dog measured as concentration of Na+ in urinary excretion (2 animals/dose) at (dose 6.25 mg/Kg, perorally). In kind it is functional, Canis lupus familiaris, Urine. In outline:
as §3

Assay [21] is described as follows: It is the ratio, measured as saluretic activity in the dog as concentration of Na+ in urinary excretion (dose 6.25 mg/Kg, perorally) to that of K. In kind it is functional, Urine. In outline: as §2
Assay [22] concerns Canis familiaris. As to the kind of experiment: Diuretic activity in the dog (2 animals/dose) at (dose 6.25 mg/Kg), when administered perorally. In kind it is functional, Canis lupus familiaris, Urine. In outline:
as §2

The nature of assay [23]: It is the ratio, measured as saluretic activity in the dog as concentration of Na+ in urinary excretion (dose 0.4 mg/Kg, perorally) to that of K. In kind it is functional, Urine. In outline: as §2
Assay [24] relates to Canis familiaris. Nature of the assay: Saluretic activity in the dog measured as concentration of Cl - in urinary excretion (2 animals/dose) at (dose 6.25 mg/Kg, perorally). In kind it is functional, Canis lupus familiaris, Urine. The method in brief:
as §4

The test system of assay [25] is Canis familiaris. As to the kind of experiment: Salidiuretic activity on the basis of the 1.56 mg/Kg po dog assay; compound is found to be active. In kind it is functional, organism-based. The settings on record: Canis lupus familiaris; Urine.
Assay [26] deals with Canis familiaris. Nature of the assay: Sailuric activity in the dog measured as concentration of K+ in urinary excretion (2 animals/dose) at (dose 1.56 mg/Kg, po). The format is functional, Canis lupus familiaris, Urine. The method in brief:
as §4

Assay [27] concerns Rattus norvegicus. Nature of the assay: Salidiuretic activity on the basis of the 50 mg/kg po rat assay; Compound is found to be modetately active. The format is functional, organism-based. Details: dose 50 mg/kg. The settings on record: Urine.
In assay [28] the test system is Canis familiaris. As to the kind of experiment: Sailuric activity in the dog measured as concentration of Cl - in urinary excretion (2 animals/dose) at (dose 1.56 mg/Kg, po). The format is functional, Canis lupus familiaris, Urine. The method in brief: as §4
The nature of assay [29]: It is the ratio, measured as saluretic activity in the dog as concentration of Cl- in urinary excretion (dose 1.56 mg/Kg, perorally) to that of (Na+)+(K+). The format is functional, Urine. In outline: as §2

Take `NCc1ccco1.NS(=O)(=O)c1cc(S(=O)(=O)O)c(NCc2ccco2)cc1Cl`: the Saldiuretic activity result in the assay on Canis familiaris [1] and with Rattus norvegicus [2] was “Active” throughout.
As to `NS(=O)(=O)c1cc(S(=O)(=O)[O-])c(NCc2ccco2)cc1Cl.[Na+]`, the Saluretic activity was found to be 8.3 m equiv 5hr-1 kg-1 in the assay filed under Rattus norvegicus [3]; 0.53 m equiv 6hr-1 kg-1 in the assay on Canis familiaris [7]; 2.61 m equiv 6hr-1 kg-1 in the assay with Canis familiaris [11]; 0.45 m equiv 6hr-1 kg-1 with Canis familiaris [12]; 2.3 m equiv 5hr-1 kg-1 in the assay listed under Rattus norvegicus [13]; 7.1 m equiv 5hr-1 kg-1 in the assay filed under Rattus norvegicus [15]. Also, the values for the Saluretic activity with Canis familiaris [17], in the assay with Canis familiaris [18] and in the assay on Canis familiaris [20] were 0.19 m equiv 6hr-1 kg-1, 0.69 m equiv 6hr-1 kg-1 and 4.36 m equiv 6hr-1 kg-1, respectively. Moreover, the Ratio stood at 1.1 in assay [4]; 1 in [10]; 0.9 in assay [14]; 4.9 in [19]; 5.6 in assay [21]; 2.3 in assay [23]. Further, the Saldiuretic activity is on record as 0.78 m equiv 6hr-1 kg-1 in the assay on Canis familiaris [5] and 4.74 m equiv 6hr-1 kg-1 with Canis familiaris [24]. For the same molecule, the Diuretic activity turned out to be 2.8 mL/kg in the assay filed under Rattus norvegicus [6], 37 ml kg-1 6hr-1 in the assay with Canis familiaris [8], 42.4 ml kg-1 6hr-1 in the assay with Canis familiaris [9] and 66.5 ml kg-1 6hr-1 in the assay with Canis familiaris [22]. The “Concentration of Cl-” value in the assay on Canis familiaris [16] is recorded as 3.24 m equiv 6hr-1 kg-1.
Turning to `NCc1ccccc1.NS(=O)(=O)c1cc(S(=O)(=O)O)c(NCc2ccccc2)cc1Cl`, the Saluretic activity in the assay filed under Rattus norvegicus [3] is recorded as 1.2 m equiv 5hr-1 kg-1; with Canis familiaris [11], 1.65 m equiv 6hr-1 kg-1; in the assay listed under Rattus norvegicus [13] it was 1.4 m equiv 5hr-1 kg-1; in the assay with Canis familiaris [26], 0.35 m equiv 6hr-1 kg-1; in the assay filed under Rattus norvegicus [15], 1.4 m equiv 5hr-1 kg-1. The Diuretic activity in the assay filed under Rattus norvegicus [6] was 1.4 mL/kg; with Canis familiaris [9] it was 40.4 ml kg-1 6hr-1. In addition, the Saldiuretic activity entry in the assay with Canis familiaris [25] was “Active”. The values for the Saldiuretic activity entry in the assay with Rattus norvegicus [27] and in the assay with Canis familiaris [28] were “Weak activity” and 2.07 m equiv 6hr-1 kg-1, respectively. Further, the values for the Ratio in assay [19] and in assay [29] were 4.7 and 1.05, respectively.
